Measurements published in ChEMBL document CHEMBL5696442, “Discovery of type II inhibitors of TGFβ-activated kinase 1 (TAK1) and mitogen-activated protein kinase kinase kinase kinase 2 (MAP4K2)” (J Med Chem, 2015).

Tests used:
[1] = biological target: T1, Phosphatidylinositol 5-phosphate 4-kinase type-2 gamma (Homo sapiens) (UniProt Q8TBX8); test: Inhibition of PIP4K2C ATP labeling site harbouring VKELPTLKDMDFLNK in human A-375 cells at 0.5 uM by KiNativ Profiling analysis relative to control; format: cell-based
T1 sequence (whole entry): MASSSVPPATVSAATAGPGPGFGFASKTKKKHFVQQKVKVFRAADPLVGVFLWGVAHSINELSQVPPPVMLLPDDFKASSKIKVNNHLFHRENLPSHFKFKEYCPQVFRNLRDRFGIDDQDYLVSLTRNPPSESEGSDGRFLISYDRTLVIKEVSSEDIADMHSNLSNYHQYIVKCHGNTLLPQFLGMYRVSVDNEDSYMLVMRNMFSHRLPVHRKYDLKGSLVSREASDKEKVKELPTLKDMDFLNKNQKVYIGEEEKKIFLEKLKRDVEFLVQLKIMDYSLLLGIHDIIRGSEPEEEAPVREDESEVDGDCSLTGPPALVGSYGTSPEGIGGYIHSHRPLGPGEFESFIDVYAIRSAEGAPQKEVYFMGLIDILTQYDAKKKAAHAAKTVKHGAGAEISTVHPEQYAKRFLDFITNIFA
Method in brief: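 Live A375 melanoma cells were treated with compound at 5 or 0.5 μM, then lysed. Lysates were labeled with a lysine-reactive ATP or ADP-biotin probe. Read-out was the compound's protection of kinase labeling sites from probe labeling (KiNativ).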

[2] = biological target: Tyrosine-protein kinase Fyn (Homo sapiens) (UniProt P06241); test: Inhibition of FYN ACT labeling site in human A-375 cells at 0.5 uM by KiNativ Profiling analysis relative to control; format: cell-based
[3] = biological target: Casein kinase II subunit alpha (Homo sapiens) (UniProt P68400); test: Inhibition of CK2a1 Protein Kinase Domain in human A-375 cells at 0.5 uM by KiNativ Profiling analysis relative to control; format: cell-based
Method in brief: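 Live A375 melanoma cells were treated with compound at 5 or 0.5 μM. The cells were then lysed, and the lysates were labeled with a lysine-reactive ATP or ADP-biotin acyl probe (KiNativ). Inhibition is the compound's protection of each kinase labeling-site peptide from probe labeling, relative to untreated control.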

[4] = biological target: T2, Serine/threonine-protein kinase STK11 (Homo sapiens) (UniProt Q15831); test: Inhibition of LKB1 Lys2 labeling site in human A-375 cells at 0.05 uM by KiNativ Profiling analysis relative to control; format: cell-based
T2 sequence (whole entry): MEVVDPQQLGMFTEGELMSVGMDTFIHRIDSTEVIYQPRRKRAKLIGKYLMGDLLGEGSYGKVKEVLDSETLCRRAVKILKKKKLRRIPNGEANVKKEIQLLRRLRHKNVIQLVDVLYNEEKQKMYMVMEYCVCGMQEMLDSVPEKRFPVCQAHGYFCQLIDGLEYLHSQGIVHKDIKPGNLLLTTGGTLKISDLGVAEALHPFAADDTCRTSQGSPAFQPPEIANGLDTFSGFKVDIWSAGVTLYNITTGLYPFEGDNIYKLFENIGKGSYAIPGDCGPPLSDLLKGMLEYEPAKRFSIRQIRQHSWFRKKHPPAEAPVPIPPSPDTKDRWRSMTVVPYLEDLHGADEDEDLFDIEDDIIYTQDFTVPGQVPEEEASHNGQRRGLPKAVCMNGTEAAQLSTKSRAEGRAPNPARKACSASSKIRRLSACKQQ

[5] = biological target: Tyrosine-protein kinase ABL2 (Homo sapiens, UniProt P42684); test: Inhibition of ARG (unknown origin) ACT labeling site by KiNativ Profiling analysis
[6] = biological target: Serine/threonine-protein kinase Nek6 (Homo sapiens) (UniProt Q9HC98); test: Inhibition of NEK6 Lys2 labeling site in human A-375 cells at 0.5 uM by KiNativ Profiling analysis relative to control; format: cell-based
[7] = biological target: T3, Mixed lineage kinase domain-like protein (Homo sapiens) (UniProt Q8NB16); test: Inhibition of MLKL Lys1 labeling site in human A-375 cells at 0.05 uM by KiNativ Profiling analysis relative to control; format: cell-based
T3 sequence (whole entry): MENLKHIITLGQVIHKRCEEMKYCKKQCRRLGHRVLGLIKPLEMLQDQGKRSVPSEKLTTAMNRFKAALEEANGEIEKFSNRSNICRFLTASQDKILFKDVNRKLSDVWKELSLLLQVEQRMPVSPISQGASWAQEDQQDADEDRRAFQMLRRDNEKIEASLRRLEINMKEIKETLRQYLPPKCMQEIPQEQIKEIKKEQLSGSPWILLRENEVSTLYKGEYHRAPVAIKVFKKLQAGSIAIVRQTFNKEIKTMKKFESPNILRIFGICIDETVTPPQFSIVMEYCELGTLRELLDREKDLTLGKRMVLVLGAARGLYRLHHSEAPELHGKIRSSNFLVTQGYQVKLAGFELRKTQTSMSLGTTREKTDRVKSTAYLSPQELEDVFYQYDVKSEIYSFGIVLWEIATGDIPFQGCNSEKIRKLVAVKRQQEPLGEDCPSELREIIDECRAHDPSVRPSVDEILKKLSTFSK

[8] = biological target: T4, Mitogen-activated protein kinase kinase kinase 3 (Homo sapiens) (UniProt Q99759); test: Inhibition of MAP3K3 Lys1 labeling site in human A-375 cells at 0.05 uM by KiNativ Profiling analysis relative to control; format: cell-based
T4 sequence (whole entry): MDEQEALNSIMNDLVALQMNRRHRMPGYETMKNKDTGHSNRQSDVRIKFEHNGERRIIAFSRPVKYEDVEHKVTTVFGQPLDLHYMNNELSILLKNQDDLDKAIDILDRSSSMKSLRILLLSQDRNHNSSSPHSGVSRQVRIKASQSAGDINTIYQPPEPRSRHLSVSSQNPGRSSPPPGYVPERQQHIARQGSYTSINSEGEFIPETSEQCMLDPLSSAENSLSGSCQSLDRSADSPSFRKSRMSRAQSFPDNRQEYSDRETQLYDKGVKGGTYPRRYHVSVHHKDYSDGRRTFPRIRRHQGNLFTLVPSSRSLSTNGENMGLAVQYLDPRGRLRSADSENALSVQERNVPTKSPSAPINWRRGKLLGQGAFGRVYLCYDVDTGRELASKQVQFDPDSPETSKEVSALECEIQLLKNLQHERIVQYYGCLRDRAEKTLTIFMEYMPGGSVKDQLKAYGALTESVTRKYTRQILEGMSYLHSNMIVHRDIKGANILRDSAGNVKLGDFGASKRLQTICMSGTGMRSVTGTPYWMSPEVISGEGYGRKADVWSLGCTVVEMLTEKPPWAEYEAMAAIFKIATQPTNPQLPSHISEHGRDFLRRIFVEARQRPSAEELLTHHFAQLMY

[9] = biological target: MAP/microtubule affinity-regulating kinase 3 (Homo sapiens) (UniProt P27448); test: Inhibition of MARK3 Lys1 labeling site in human A-375 cells at 0.05 uM by KiNativ Profiling analysis relative to control; format: cell-based
[10] = biological target: Serine/threonine-protein kinase ATR (Homo sapiens) (UniProt Q13535); test: Inhibition of ATR ATP labeling site in human A-375 cells at 0.05 uM by KiNativ Profiling analysis relative to control; format: cell-based
Serine/threonine-protein kinase ATR (Homo sapiens), sequence (Q13535 whole entry, looked up): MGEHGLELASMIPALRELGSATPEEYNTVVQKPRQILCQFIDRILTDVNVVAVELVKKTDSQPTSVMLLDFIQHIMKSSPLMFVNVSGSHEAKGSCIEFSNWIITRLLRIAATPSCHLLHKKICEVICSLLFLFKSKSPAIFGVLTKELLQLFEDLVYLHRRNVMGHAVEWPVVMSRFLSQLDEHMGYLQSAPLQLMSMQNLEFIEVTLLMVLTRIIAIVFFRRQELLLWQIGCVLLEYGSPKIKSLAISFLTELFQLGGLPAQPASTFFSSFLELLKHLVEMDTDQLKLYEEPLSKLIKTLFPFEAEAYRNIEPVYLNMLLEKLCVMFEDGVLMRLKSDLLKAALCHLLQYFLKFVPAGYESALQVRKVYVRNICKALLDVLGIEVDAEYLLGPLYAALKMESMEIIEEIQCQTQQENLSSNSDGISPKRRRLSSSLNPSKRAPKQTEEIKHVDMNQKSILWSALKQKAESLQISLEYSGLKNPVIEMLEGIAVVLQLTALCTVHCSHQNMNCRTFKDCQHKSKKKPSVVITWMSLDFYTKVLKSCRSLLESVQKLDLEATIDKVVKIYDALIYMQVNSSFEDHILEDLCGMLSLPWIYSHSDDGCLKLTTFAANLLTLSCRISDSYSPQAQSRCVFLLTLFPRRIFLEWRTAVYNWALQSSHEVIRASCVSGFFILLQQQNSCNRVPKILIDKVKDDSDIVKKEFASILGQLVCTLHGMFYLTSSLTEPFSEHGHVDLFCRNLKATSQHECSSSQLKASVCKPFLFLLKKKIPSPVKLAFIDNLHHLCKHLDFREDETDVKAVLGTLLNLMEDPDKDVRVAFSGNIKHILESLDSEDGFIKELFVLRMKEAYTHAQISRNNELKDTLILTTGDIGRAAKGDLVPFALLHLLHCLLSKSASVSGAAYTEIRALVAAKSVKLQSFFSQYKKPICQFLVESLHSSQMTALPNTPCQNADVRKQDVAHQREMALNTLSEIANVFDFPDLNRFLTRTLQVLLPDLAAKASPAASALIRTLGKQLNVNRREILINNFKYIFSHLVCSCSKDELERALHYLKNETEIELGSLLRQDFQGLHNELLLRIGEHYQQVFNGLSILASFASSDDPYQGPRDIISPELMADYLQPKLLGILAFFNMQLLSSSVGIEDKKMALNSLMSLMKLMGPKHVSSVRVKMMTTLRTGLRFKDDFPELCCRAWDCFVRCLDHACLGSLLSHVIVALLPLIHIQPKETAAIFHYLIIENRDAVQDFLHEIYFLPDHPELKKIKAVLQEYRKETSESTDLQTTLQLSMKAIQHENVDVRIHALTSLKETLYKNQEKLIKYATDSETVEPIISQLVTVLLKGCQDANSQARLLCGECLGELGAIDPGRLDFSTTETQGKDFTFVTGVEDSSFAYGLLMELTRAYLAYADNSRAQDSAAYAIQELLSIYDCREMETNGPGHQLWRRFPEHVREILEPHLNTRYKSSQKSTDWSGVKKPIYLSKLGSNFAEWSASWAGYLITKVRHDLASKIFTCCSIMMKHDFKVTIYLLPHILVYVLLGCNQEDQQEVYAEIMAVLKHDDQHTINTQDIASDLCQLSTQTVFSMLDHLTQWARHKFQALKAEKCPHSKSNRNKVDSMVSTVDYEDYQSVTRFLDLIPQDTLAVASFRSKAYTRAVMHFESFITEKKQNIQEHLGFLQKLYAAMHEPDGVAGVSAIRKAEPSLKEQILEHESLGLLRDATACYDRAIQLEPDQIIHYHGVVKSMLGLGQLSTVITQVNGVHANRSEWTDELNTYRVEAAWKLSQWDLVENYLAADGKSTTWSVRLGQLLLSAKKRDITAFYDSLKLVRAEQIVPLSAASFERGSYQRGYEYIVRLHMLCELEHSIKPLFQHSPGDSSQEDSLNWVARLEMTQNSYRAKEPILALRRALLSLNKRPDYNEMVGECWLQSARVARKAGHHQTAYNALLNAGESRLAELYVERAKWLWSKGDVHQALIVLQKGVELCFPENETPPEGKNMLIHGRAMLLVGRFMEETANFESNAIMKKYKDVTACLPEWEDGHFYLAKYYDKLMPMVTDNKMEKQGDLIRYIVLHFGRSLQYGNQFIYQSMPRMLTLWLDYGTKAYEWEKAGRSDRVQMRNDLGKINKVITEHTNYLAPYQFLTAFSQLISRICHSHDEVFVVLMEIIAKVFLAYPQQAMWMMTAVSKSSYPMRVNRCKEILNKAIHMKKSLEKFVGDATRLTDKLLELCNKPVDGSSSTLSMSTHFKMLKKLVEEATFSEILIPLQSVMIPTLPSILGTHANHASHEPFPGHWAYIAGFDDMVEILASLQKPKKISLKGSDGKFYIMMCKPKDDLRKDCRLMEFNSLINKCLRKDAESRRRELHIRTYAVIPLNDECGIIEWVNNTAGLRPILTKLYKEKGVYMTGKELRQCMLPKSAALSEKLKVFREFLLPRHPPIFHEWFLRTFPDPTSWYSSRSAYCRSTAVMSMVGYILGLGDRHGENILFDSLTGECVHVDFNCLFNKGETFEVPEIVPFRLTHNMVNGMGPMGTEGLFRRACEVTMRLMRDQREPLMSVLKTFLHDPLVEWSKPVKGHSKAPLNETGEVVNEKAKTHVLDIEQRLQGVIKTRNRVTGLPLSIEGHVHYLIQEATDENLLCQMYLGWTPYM

Serine/threonine-protein kinase Nek6 (Homo sapiens), sequence (Q9HC98 whole entry, the tested form may be a part): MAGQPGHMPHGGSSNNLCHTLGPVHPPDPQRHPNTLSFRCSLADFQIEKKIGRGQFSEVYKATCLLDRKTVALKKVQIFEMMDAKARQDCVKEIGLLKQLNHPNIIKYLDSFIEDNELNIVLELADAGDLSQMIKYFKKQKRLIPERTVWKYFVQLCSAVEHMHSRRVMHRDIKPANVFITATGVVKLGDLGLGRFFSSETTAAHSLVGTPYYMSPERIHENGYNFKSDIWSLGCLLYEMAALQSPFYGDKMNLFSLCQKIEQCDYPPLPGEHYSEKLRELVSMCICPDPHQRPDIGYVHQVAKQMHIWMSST
MAP/microtubule affinity-regulating kinase 3 (Homo sapiens), sequence (P27448 whole entry, looked up): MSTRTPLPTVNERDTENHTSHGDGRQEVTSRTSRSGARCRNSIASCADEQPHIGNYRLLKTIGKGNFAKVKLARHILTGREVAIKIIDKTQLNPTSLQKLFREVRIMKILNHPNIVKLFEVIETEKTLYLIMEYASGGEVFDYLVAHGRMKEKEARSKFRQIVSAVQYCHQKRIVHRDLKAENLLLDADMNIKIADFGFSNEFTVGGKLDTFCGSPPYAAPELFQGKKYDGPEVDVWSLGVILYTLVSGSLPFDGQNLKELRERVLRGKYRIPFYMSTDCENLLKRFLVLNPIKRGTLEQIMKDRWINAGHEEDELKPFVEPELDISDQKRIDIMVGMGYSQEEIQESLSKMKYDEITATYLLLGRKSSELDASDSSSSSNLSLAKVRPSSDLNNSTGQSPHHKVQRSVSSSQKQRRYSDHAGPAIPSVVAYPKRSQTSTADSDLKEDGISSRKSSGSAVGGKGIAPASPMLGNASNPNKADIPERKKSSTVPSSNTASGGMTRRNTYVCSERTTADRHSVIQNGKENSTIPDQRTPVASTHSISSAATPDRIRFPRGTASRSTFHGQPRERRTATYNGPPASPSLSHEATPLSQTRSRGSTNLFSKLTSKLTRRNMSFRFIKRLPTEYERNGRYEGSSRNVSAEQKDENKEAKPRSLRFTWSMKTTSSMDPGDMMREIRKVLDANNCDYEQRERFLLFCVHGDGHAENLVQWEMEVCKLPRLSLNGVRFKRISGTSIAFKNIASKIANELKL
Casein kinase II subunit alpha (Homo sapiens), sequence (P68400 whole entry, looked up, the tested form may be a part): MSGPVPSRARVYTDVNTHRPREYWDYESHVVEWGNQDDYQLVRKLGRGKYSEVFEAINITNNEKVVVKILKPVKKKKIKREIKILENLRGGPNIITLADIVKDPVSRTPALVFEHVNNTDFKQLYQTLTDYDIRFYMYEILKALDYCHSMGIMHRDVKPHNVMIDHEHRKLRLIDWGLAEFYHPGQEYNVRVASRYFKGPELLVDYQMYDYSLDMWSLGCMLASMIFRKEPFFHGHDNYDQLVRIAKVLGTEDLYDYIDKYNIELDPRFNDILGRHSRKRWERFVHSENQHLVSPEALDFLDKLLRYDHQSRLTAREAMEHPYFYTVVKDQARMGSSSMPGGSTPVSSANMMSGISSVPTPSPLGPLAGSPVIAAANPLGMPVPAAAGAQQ
Tyrosine-protein kinase Fyn (Homo sapiens), sequence (P06241 2-537 limits assumed): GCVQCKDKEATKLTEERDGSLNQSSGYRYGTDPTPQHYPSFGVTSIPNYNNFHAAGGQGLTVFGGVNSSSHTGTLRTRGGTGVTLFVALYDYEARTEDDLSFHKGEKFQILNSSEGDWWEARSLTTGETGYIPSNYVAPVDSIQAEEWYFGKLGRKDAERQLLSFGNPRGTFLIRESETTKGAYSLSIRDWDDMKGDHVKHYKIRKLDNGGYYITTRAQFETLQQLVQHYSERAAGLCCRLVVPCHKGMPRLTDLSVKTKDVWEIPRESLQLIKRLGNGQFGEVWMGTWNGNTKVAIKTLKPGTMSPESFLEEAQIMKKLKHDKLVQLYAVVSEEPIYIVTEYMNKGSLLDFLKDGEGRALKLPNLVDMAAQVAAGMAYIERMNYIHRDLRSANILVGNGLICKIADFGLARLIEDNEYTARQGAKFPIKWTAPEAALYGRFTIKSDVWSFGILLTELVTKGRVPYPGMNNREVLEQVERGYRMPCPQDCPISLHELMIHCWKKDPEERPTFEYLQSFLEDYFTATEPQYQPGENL

CCN1CCN(Cc2ccc(NC(=O)c3ccc(C)c(/C=C/c4cnc5[nH]ccc5c4OC)c3)cc2C(F)(F)F)CC1
inhibition [1]: -5.8% | inhibition [2]: 72.6% | inhibition [3]: 12.9% | inhibition [4]: 28.3% | IC50 [5]: 51.5 nM | inhibition [6]: 10.7% | inhibition [7]: 12.8% | inhibition [8]: 31% | inhibition [9]: 16% | inhibition [10]: -7.3%

CCN1CCN(Cc2ccc(NC(=O)c3ccc(C)c(Oc4ccnc5[nH]ccc45)c3)cc2C(F)(F)F)CC1
inhibition [1]: 3.2% | inhibition [2]: 36.5% | inhibition [3]: 2% | inhibition [4]: 13.1% | IC50 [5]: 75.2 nM | inhibition [6]: 7.8% | inhibition [7]: 14.8% | inhibition [8]: 16.7% | inhibition [9]: -4.5% | inhibition [10]: 7.9%
